PTEN del growth = growth suppression of PTEN-null HCT116, primary screen, cell-based, CellTiter-Glo; viability, % at 10 µM; hit rate 1.2% among 140,000; AID 827, 2007; HCT116 PTEN-null viability, 60 h; active compounds read low;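 active means viability at or below a set limit, 4 SD under the median of all tested compounds, cut at about 3.7% in these data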;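 further: PTEN knockout HCT116 line with beta catenin targeted HCT116 as companion control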
Lmaj promast = Leishmania major promastigote growth inhibition, primary screen; Leishmania major promastigotes, resazurin fluorescence viability; inhibition, % at 10 µM; hit rate 9% among 200,000; AID 1063, 2008; in the data active means inhibition above about 50%;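 further: promastigotes grown with compound for 44 hours at 28 °C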
bCat KO growth = primary screen for growth suppressors in beta-catenin knockout HCT116 cells (colon tumor, human); viability, % at 10 µM; hit rate 1.5% among 140,000; HCT116 beta-catenin knockout viability, CellTiter-Glo, 60 h; active compounds read low;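 active means viability at or under a set limit, the compound median less 4 SD, cut at about 6% in these data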;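 further: 0% = Hyamine 1622 control at 20 µM and 100% = untreated cell control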
Autophagy mod = autophagy modulators in MEF cells, primary screen, imaging, high-content, MEF GFP-LC3; MEF GFP-LC3 puncta imaging; test concentration mostly 10 µM; calls only at 10 µM (by protocol); hit rate 0.98% among 190,000; AID 463193, 2010;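 active means percentage of spot-positive cells more than 3 SD above its plate mean, without a fluorescence outlier flag or 80% toxicity; inconclusive means no clear call, values can overlap the other calls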;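 further: spot-positive cell cutoff set from DMSO-treated cells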
Dynein cargo inh = inhibitors of GR-EGFP nuclear translocation, primary screen, dynein cargo transport inhibitor project, imaging, high-content, 3617.4 mouse cells; z-score, hits read low; hit rate 0.47% among 220,000; test concentration mostly 20 µM; stimulated with dexamethasone, 1 µM; active compounds read low;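 active means plate z-score of nuclear minus cytoplasmic receptor signal below a set negative limit, without overly bright fluorescence or cell loss, cut at about -3.5 in these data, passing the limit was not always enough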;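 further: z-score of nuclear minus cytoplasmic ring GR-EGFP intensity difference per well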
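Also added – dexamethasone, 1.0 µM final · Buffer or medium – tet-free, stripped-serum medium · Schedule – induction 48 h, compound 1 h, agonist 30 min · Detection – formaldehyde fixation, Hoechst nuclear stain, 10x automated fluorescence imaging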
* marks the source's active call; other numbers are inactive results; i = inactive; ? = inconclusive; nt = no result shown; + = active, no number. Rows were chosen to be rich in hits. Some 9.2% of all compounds tested hit in one or more screens of this group.

SMILES | PTEN del growth | Lmaj promast | bCat KO growth | Autophagy mod | Dynein cargo inh
C=CCNc1ncnc2sc(SC)nc12 | nt | nt | nt | nt | 0.785
CCN(CC)S(=O)(=O)c1cc(NC(=O)CCNC(=O)c2ccccc2Cl)ccc1C | 94.2 | 9.4 | 89.3 | i | 0.997
COCCNC(=O)CSc1nnc(-c2ccc(C)cc2)c(-c2ccc(C)cc2)n1 | nt | 89.7* | nt | i | -0.0571
Cc1cc(C)nc(NC(=O)CSc2nc3ccccc3s2)n1 | 89.5 | 2.1 | 93.4 | i | -0.537
O=C(CSc1ccc2nnc(-c3ccccn3)n2n1)NCc1ccco1 | 95.6 | -2.8 | 80.6 | + | 0.287
O=C(NC(=S)NCCCN1CCOCC1)c1ccc([N+](=O)[O-])cc1 | 92.6 | 53.0* | 93.9 | i | 2.58
Cc1ccc(/C=C/C(=O)c2ccc(O)cc2)cc1 | nt | nt | nt | nt | -0.572
COc1ccc(/C=C2\C(=O)NCC(=O)N2Cc2ccccc2)cc1 | 41.0 | -3.3 | 51.5 | i | -0.0394
CC(C)C(C)NC(=O)COc1ccc(S(=O)(=O)N2CCOCC2)cc1[N+](=O)[O-] (stereo not given) | 88.4 | 49.4 | 87.0 | i | -0.736
COc1ccc(-c2ccc(C#N)c(OC)n2)cc1 | nt | -6.2 | nt | i | -0.475
COc1ccc(Cn2nnnc2CN(Cc2cc3cccc(C)c3[nH]c2=O)C2CCCC2)cc1 | 81.8 | 34.2 | 92.8 | nt | 1.33
CCCSc1nc(C)cc(C)c1S(=O)(=O)c1ccccc1C | 79.2 | 94.5* | 83.7 | i | -0.0233
COc1ccc(Nc2nc(N3CCCCC3)c3ccccc3n2)cc1 | 10.3 | 100.2* | 10.4 | i | -0.0772
CC(C)OC(=O)c1cccc(-c2ccc(C=O)o2)c1 | 98.8 | 88.4* | 96.8 | i | -1.54
CCNc1nc(SCCOc2ccc(Br)cc2)nc(N(C)C)n1 | nt | 58.0* | nt | i | 0.516
O=C(c1ccc2nc(N3CCCCC3)sc2c1)N1CCN(Cc2ccc3c(c2)OCO3)CC1 | 62.8 | 68.3* | 60.1 | i | 0.0642
CC1CCC2(CC1)NC(=S)N(c1ccccc1)N2 (stereo not given) | 90.0 | 79.4* | 95.3 | i | -1.02
Cc1noc(NS(=O)(=O)c2ccc(NC(=O)c3ccc(N4C(=O)c5ccccc5C4=O)cc3)cc2)c1C | nt | -5.6 | nt | i | -0.707
Cc1ccc2c(c1)NC(=O)C(CC(=O)NCCCN1CCN(c3cc(Cl)ccc3C)CC1)O2 (stereo not given) | 7.5 | 7.8 | 5.8* | i | -0.489
CCN(CC)C(=O)c1ccc(COc2ccccc2Cl)cc1 | 66.6 | 63.1* | 62.9 | i | 0.646
Cc1cc(C)n2c(=O)c3ccc(Cl)cc3nc2c1C#N | nt | -6.4 | nt | i | 0.497
COc1cc(C)c(NC(=S)Nc2ccc(C)c(Cl)c2)cc1OC | 99.0 | 15.2 | 91.4 | i | -0.67
C/C(=C/C(=O)O)C(=O)Nc1cccc(C(F)(F)F)c1 | nt | -0.5 | nt | i | 1.72
COc1ccc(NC(=O)C2CCN(C(=O)c3cccs3)CC2)c(OC)c1 | 101.5 | 0.6 | 93.9 | i | -0.0869
O=C1c2ccccc2C(=O)N1c1cccc(-c2nc3ccccc3o2)c1 | 103.3 | -5.9 | 99.9 | i | -0.354
SMILES | PTEN del growth | Lmaj promast | bCat KO growth | Autophagy mod | Dynein cargo inh
Cc1ccc(Nc2nc(N3CCOCC3)c3ccccc3n2)cc1 | 56.7 | 88.1* | 62.6 | i | 2.22
O=S(=O)(Nc1cc(Sc2cccc3cccnc23)c(O)c2ccccc12)c1ccccc1 | 1.2* | 100.3* | 1.3* | i | -0.169
Cc1ccc(C(=O)Nc2cc([N+](=O)[O-])ccc2C)cc1 | nt | -0.5 | nt | i | -0.289
Cc1cc(OCCn2ccnc2)cc(C(C)C)c1 | 92.7 | 91.5* | 88.5 | i | -0.478
COCCn1nnnc1C(c1cccs1)N1CCN(c2nc3ccccc3s2)CC1 (stereo not given) | 65.6 | 94.8* | 79.8 | i | -0.0286
CCOC(=O)C1CCN(Cc2ccc(Cl)c(Cl)c2)CC1 | 100.9 | 87.6* | 94.8 | i | -0.738
CC(C)c1cccc(C(C)C)c1NC(=O)COC(=O)C1=COCCO1 | nt | 0.6 | nt | i | 0.607
O=C(OC1CCCCC1)c1ccc(NC(=O)c2ccco2)cc1 | 64.4 | 75.2* | 67.5 | i | -0.349
O=[N+]([O-])c1cc(S(=O)(=O)N2CCCCC2)ccc1NCCCN1CCOCC1 | nt | 75.4* | nt | i | -1.29
CN1C(=O)/C(=C/c2ccccc2OCc2ccccc2F)NC1=S | 82.2 | 61.6* | 81.3 | i | -0.641
Cc1cc(OCc2cccc(Cl)c2)c(C)cc1CN1CCOCC1 | nt | 80.7* | nt | i | -0.52
CCOC(=O)Cn1c(=O)oc2cc(S(=O)(=O)N3CCCc4ccccc43)ccc21 | 92.2 | 81.2* | 97.7 | i | 0.0843
CCOc1cccc(CNCc2cccnc2)c1OCc1ccccc1 | nt | 15.1 | nt | i | -0.758
Cc1cccc(CN2CCN(Cc3ccc(-n4cccn4)cc3)CC2CCO)n1 (stereo not given) | nt | 6.6 | nt | i | 2.36
O=C(c1cccc(Cl)c1)N1CCC(N2CCC(C(=O)N3CCOCC3)CC2)CC1 | nt | 41.6 | nt | i | -1.56
CCC1CCCCN1c1nc(-c2ccncc2)nc2ccccc12 (stereo not given) | 60.6 | 94.7* | 52.5 | i | -0.605
Cc1cc(Nc2ccccc2)n(-c2ccccc2)n1 | 89.5 | 7.1 | 91.0 | i | 0.53
CC(=O)Nc1cccc(C(=O)/C=C/c2ccc(N(C)C)cc2)c1 | 58.4 | 6.8 | 56.1 | i | -0.373
NC(=O)c1nsc(C(=O)N(CC(=O)NCc2ccc3c(c2)OCO3)C2CCCC2)c1N | 104.1 | 5.0 | 101.4 | i | -0.0871
CCNC(=S)N(Cc1cccs1)Cc1cc2cc(OCC)ccc2[nH]c1=O | 82.3 | 96.2* | 76.0 | i | -0.24
CNCC/C=C1/c2ccccc2CSc2ccccc21 | 16.1 | 90.3* | 16.1 | i | 2.63
O=C(COc1ccccc1)Nn1cnc2ccccc21 | 98.2 | -1.2 | 89.4 | i | 0.476
S=C(NCc1ccccc1)NCc1cccc(CNC(=S)NCc2ccccc2)c1 | 92.9 | 84.5* | 88.4 | i | 1.62
CCC(=O)c1ccc(OCC(O)CN(CCc2ccccc2)Cc2ccccc2)cc1 (stereo not given) | 48.5 | 99.6* | 24.9 | i | 0.146
COc1nnc(-c2ccc(N3CCCCC3)c(NC(C)=O)c2)c2ccccc12 | 100.4 | 3.9 | 98.1 | i | -0.135
COc1cccc(C(=O)c2sc(NC(C)C)nc2N)c1 | 3.8 | 2.6 | 4.9* | i | -0.068
CCCCCCCC[n+]1cccc2c3ccccc3ccc21 | nt | 100.6* | nt | i | -1.61
N#CCC(=O)c1sccc1-n1cccc1 | nt | -3.1 | nt | i | 0.242
O=C(COC(=O)CCc1nc2ccccc2c(=O)[nH]1)NC(=O)NC1CCCC1 | 102.1 | 52.8* | 95.1 | i | -0.161

Source: PubChem (several laboratories)
